Test results taken from ChEMBL document CHEMBL1148612, “Rapid synthesis of triazole-modified resveratrol analogues via click chemistry” (J Med Chem, 2006).

Key:
[1] = tested on: MDA-MB-231; assay: Cytotoxicity against breast cancer MDA-MB-231 cell line by MTT assay; format: functional, cell-based; details: Homo sapiens
In short: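 MDA-MB-231 cells were screened by MTT in an automated format across decreasing compound concentrations. Viability was expressed as % of untreated control, with 70% of control as the arbitrary cutoff for reduced viability at 10 µM. IC50 values are approximate and were assigned to concentration ranges.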

[2] = tested on: RBL-2H3; assay: Cytotoxicity against basophilic leukemia RBL 2H3 cell line by MTT assay at 100 uM; format: functional, Rattus norvegicus
In short: (§1)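 Cells were exposed to compound at 100 µM for 48 h. Values are % viability relative to untreated control cells, given as mean ± SEM of four determinations.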

[3] = tested on: SH-SY5Y; assay: Cytotoxicity against neuroblastoma SHSY5Y cell line by MTT assay at 100 uM; format: functional, Homo sapiens; in short: as §1
[4] = tested on: MDA-MB-231; assay: Cytotoxicity against breast cancer MDA-MB-231 cell line by MTT assay at 100 uM; format: functional, Homo sapiens; in short: as §1
[5] = tested on: FG2; assay: Cytotoxicity against human pancreatic carcinoma FG2 cell line by MTT assay at 100 uM; format: functional; in short: as §1

`COc1cc(OC)cc(-c2cn(-c3ccc(OC)c(OC)c3)nn2)c1` showed an IC50 [1] of 10 µM.
`COc1cc(OC)cc(-c2cn(-c3ccc(OC(F)(F)F)cc3)nn2)c1` showed an IC50 [1] of over 1 µM.
`Oc1cc(O)cc(-c2cn(-c3ccc4c(c3)OCO4)nn2)c1` showed an IC50 [1] of over 1 µM.
With `COc1ccc(-n2cc(-c3ccc(OC)c(O)c3)nn2)cc1` the IC50 [1] was over 10 µM.
For `COc1ccc(-n2cc(-c3ccc(O)c(OC)c3)nn2)cc1`, the IC50 [1] was over 10 µM.
For `COc1ccc(-c2cn(-c3c(O)c(F)cc(F)c3F)nn2)cc1`, the IC50 [1] was over 1 µM.
Compound `COc1ccc(-n2cc(-c3ccc(N)cc3)nn2)cc1` has an IC50 [1] of over 0.1 µM.
For `COc1ccc(-n2cc(-c3ccc(N)cc3)nn2)cc1OC`, the IC50 [1] was over 10 µM.
`COc1ccc(-n2cc(-c3ccc(N)cc3)nn2)cc1O` gave an IC50 [1] of over 10 µM.
For `COc1ccc(-n2cc(-c3ccc(O)c(OC)c3)nn2)cc1O`, the IC50 [1] was over 10 µM.
`Oc1ccc(-c2cn(-c3cc(O)cc(O)c3)nn2)cc1` showed an Activity [2] of 110%, an Activity [3] of 93.4% and an Activity [4] of 97%. The Activity [5] was 93.7%.
Work on `COc1ccc(-c2cn(-c3c(O)c(F)cc(F)c3F)nn2)cc1O` yielded an IC50 [1] of over 10 µM.
`COc1ccc(-c2cn(-c3ccc(OC)cc3OC)nn2)cc1` showed an IC50 [1] of over 10 µM.
For `COc1ccc(-n2cc(-c3cc(O)cc(O)c3)nn2)c(OC)c1`, the IC50 [1] was 10 µM.
`COc1ccc(-c2cn(-c3ccc(OC)c(OC)c3)nn2)cc1O` showed an IC50 [1] of over 0.1 µM.
With `Nc1ccc(-c2cn(-c3ccc(Oc4ccccc4)cc3)nn2)cc1` the IC50 [1] was over 10 µM.
In the case of `COc1cc(OC)cc(-n2cc(-c3ccc(OC)c(OC)c3)nn2)c1`, the IC50 [1] is reported as over 1 µM.
Work on `COc1ccc(-c2cn(-c3ccc(OC)cc3)nn2)cc1` yielded an IC50 [1] of over 0.1 µM.
Compound `COc1ccc(-n2cc(-c3cc(O)cc(O)c3)nn2)cc1O` has an IC50 [1] of over 10 µM.
`COc1ccc(-n2cc(-c3cc(OC)c(OC)c(OC)c3)nn2)c(OC)c1` gave an IC50 [1] of over 10 µM.
`COc1cc(OC)cc(-c2cn(-c3cc(OC)c(OC)c(OC)c3)nn2)c1` gave an IC50 [1] of over 10 µM.
`COc1ccc(-c2cn(-c3ccc(OC)c(O)c3)nn2)cc1O` showed an IC50 [1] of over 10 µM.
Compound `COc1ccc(-c2cn(-c3ccc(OC(F)(F)F)cc3)nn2)cc1OC` has an IC50 [1] of over 1 µM.
`COc1cc(OC)cc(-n2cc(-c3ccc(OC)c(O)c3)nn2)c1` was tested, and the IC50 [1] was over 10 µM.
`COc1ccc(-c2cn(-c3cc(OC)c(OC)c(OC)c3)nn2)cc1O` was tested, and the IC50 [1] was over 10 µM.
In the case of `COc1ccc(-n2cc(-c3ccc(OC)c(OC)c3)nn2)cc1O`, the IC50 [1] is reported as over 1 µM.
In the case of `COc1cc(OC)cc(-n2cc(-c3ccc(O)c(OC)c3)nn2)c1`, the IC50 [1] is reported as 10 µM.
In the case of `COc1ccc(-c2cn(-c3ccc4c(c3)OCO4)nn2)cc1`, the IC50 [1] is reported as 1 µM.
In the case of `COc1ccc(-c2cn(-c3ccc(Oc4ccccc4)cc3)nn2)cc1O`, the IC50 [1] is reported as over 10 µM.
With `COc1ccc(-n2cc(-c3cc(OC)c(OC)c(OC)c3)nn2)cc1O` the IC50 [1] was 10 µM.
Compound `COc1cc(-c2cn(-c3ccc4c(c3)OCO4)nn2)cc(OC)c1OC` has an IC50 [1] of 10 µM.
With `COc1ccc(-c2cn(-c3ccc(OC(F)(F)F)cc3)nn2)cc1O` the IC50 [1] was over 10 µM.
`COc1ccc(-c2cn(-c3ccc(N)cc3)nn2)cc1` gave an IC50 [1] of over 0.1 µM.
`COc1cc(OC)cc(-c2cn(-c3cc(OC)cc(OC)c3)nn2)c1` was tested, and the IC50 [1] was over 10 µM.
For `COc1ccc(-c2cn(-c3cc(OC)cc(OC)c3)nn2)cc1`, the Activity [2] was 113%, the Activity [3] was 85.9% and the Activity [4] was 99.3%. For the same compound, the Activity [5] was 100.8%.
Work on `COc1cc(OC)cc(-c2cn(-c3ccc(OC)c(O)c3)nn2)c1` yielded an IC50 [1] of over 10 µM.
Compound `COc1ccc(-c2cn(-c3ccc4c(c3)OCO4)nn2)cc1OC` has an IC50 [1] of 10 µM.
For `COc1cc(OC)cc(-c2cn(-c3c(O)c(F)cc(F)c3F)nn2)c1`, the IC50 [1] was over 10 µM.
For `Oc1ccc(-n2cc(-c3cc(O)cc(O)c3)nn2)cc1`, the Activity [2] was 114%, the Activity [3] was 86.6% and the Activity [4] was 95.5%. For the same compound, the Activity [5] was 91.9%.
In the case of `Oc1ccc(/C=C/c2cc(O)cc(O)c2)cc1` [RESVERATROL], the Activity [2] is reported as 52.1%, the Activity [3] is reported as 33.5% and the Activity [4] is reported as 67.9%. For the same compound, the Activity [5] was 42.2%.
For `Nc1ccc(-c2cn(-c3ccc4c(c3)OCO4)nn2)cc1`, the IC50 [1] was over 10 µM.
Work on `COc1cc(OC)cc(-n2cc(-c3cc(O)cc(O)c3)nn2)c1` yielded an IC50 [1] of over 10 µM.
`COc1cc(OC)cc(-n2cc(-c3cc(OC)c(OC)c(OC)c3)nn2)c1` was tested, and the IC50 [1] was over 1 µM.
`COc1ccc(-c2cn(-c3cc(OC)c(OC)c(OC)c3)nn2)cc1` gave an IC50 [1] of over 10 µM.
With `COc1cc(-c2cn(-c3cc(OC)c(OC)c(OC)c3)nn2)ccc1O` the IC50 [1] was over 10 µM.
For `Oc1cc(O)cc(-c2cn(-c3ccc(OC(F)(F)F)cc3)nn2)c1`, the IC50 [1] was over 10 µM.
In the case of `COc1cc(-c2cn(-c3ccc(OC(F)(F)F)cc3)nn2)cc(OC)c1OC`, the IC50 [1] is reported as over 10 µM.
With `COc1ccc(-c2cn(-c3ccc(OC)c(OC)c3)nn2)cc1` the IC50 [1] was over 10 µM.
In the case of `COc1ccc(-n2cc(-c3cc(O)cc(O)c3)nn2)cc1OC`, the IC50 [1] is reported as over 10 µM.
`COc1cc(-c2cn(-c3ccc(OC(F)(F)F)cc3)nn2)ccc1O` was tested, and the IC50 [1] was 10 µM.
`COc1cc(OC)cc(-c2cn(-c3ccc(OC)cc3OC)nn2)c1` gave an IC50 [1] of over 10 µM.
`COc1cc(-c2cn(-c3cc(OC)c(OC)c(OC)c3)nn2)cc(OC)c1OC` showed an IC50 [1] of over 10 µM.
For `COc1ccc(-n2cc(-c3ccc(N)cc3)nn2)c(OC)c1`, the IC50 [1] was over 10 µM.
`COc1ccc(-n2cc(-c3cc(OC)cc(OC)c3)nn2)cc1` was tested, and the Activity [2] was 116%, the Activity [3] was 78.6% and the Activity [4] was 93.2%. It also gave an Activity [5] of 88.2%.
`COc1ccc(-c2cn(-c3ccc(OC)c(O)c3)nn2)cc1` was tested, and the IC50 [1] was over 0.1 µM.
`COc1ccc(-n2cc(-c3ccc(OC)c(OC)c3)nn2)cc1` was tested, and the IC50 [1] was over 0.1 µM.
`COc1ccc(-c2cn(-c3ccc4c(c3)OCO4)nn2)cc1O` gave an IC50 [1] of over 10 µM.
Compound `COc1cc(-c2cn(-c3c(O)c(F)cc(F)c3F)nn2)ccc1O` has an IC50 [1] of 10 µM.
`COc1cc(-n2cc(-c3cc(O)cc(O)c3)nn2)cc(OC)c1OC` gave an IC50 [1] of over 10 µM.
`COc1ccc(-c2cn(-c3ccc(N)cc3)nn2)cc1O` gave an IC50 [1] of over 10 µM.
`COc1cc(-c2cn(-c3ccc4c(c3)OCO4)nn2)ccc1O` gave an IC50 [1] of over 10 µM.
`COc1cc(-n2cc(-c3ccc(N)cc3)nn2)cc(OC)c1OC` gave an IC50 [1] of over 10 µM.
Work on `COc1ccc(-c2cn(-c3ccc(Oc4ccccc4)cc3)nn2)cc1OC` yielded an IC50 [1] of 10 µM.
Work on `Nc1ccc(-c2cn(-c3ccc(OC(F)(F)F)cc3)nn2)cc1` yielded an IC50 [1] of over 0.01 µM.
With `COc1ccc(-c2cn(-c3ccc(OC(F)(F)F)cc3)nn2)cc1` the IC50 [1] was 1 µM.
`COc1cc(OC)cc(-c2cn(-c3ccc(Oc4ccccc4)cc3)nn2)c1` gave an IC50 [1] of over 10 µM.
`COc1ccc(-c2cn(-c3ccc(Oc4ccccc4)cc3)nn2)cc1` was tested, and the IC50 [1] was over 0.1 µM.
Compound `COc1ccc(-n2cc(-c3cc(OC)c(OC)c(OC)c3)nn2)cc1` has an IC50 [1] of over 10 µM.
`COc1ccc(-n2cc(-c3cc(O)cc(O)c3)nn2)cc1` gave an IC50 [1] of over 10 µM.
With `COc1cc(OC)cc(-n2cc(-c3ccc(N)cc3)nn2)c1` the IC50 [1] was over 10 µM.
Work on `COc1ccc(-c2cn(-c3cc(O)cc(O)c3)nn2)cc1` yielded an Activity [2] of 99.6%, an Activity [3] of 62.2% and an Activity [4] of 72.2%. It also gave an Activity [5] of 83.7%.
`COc1cc(-c2cn(-c3ccc(Oc4ccccc4)cc3)nn2)cc(OC)c1OC` was tested, and the IC50 [1] was 10 µM.
`Nc1ccc(-c2cn(-c3c(O)c(F)cc(F)c3F)nn2)cc1` gave an IC50 [1] of over 10 µM.
With `Oc1cc(O)cc(-c2cn(-c3ccc(Oc4ccccc4)cc3)nn2)c1` the IC50 [1] was over 10 µM.
For `COc1cc(OC)cc(-c2cn(-c3ccc4c(c3)OCO4)nn2)c1`, the IC50 [1] was over 10 µM.
`COc1ccc(-n2cc(-c3ccc(OC)c(O)c3)nn2)c(OC)c1` gave an IC50 [1] of over 10 µM.
